According to ChEMBL document CHEMBL1145462, “In vivo pharmacodynamic activity of the glycopeptide dalbavancin” (Antimicrob Agents Chemother, 2007):
In brackets after ≈: the same amount, converted by molar mass.

Legend:
[1] = tested on: Staphylococcus aureus; assay: Bactericidal activity against […] Staphylococcus aureus ATCC 29213 infected neutropenic Swiss ICR mouse thigh infection model assessed as drug level causing 2-log reduction of bacterial count at 10 mg/kg, ip dosed every 72 hrs; format: functional; conditions: route intraperitoneal
[2] = tested on: Streptococcus pneumoniae; assay: AUC/MIC ratio of Streptococcus pneumoniae 1199 infected neutropenic mouse thigh infection model at 0.40 mg/kg, ip administered every 24 hrs by static effect experiment; format: functional; conditions: dose 0.4 mg/kg; route intraperitoneal
[3] = tested on: Staphylococcus aureus; assay: AUC/MBC ratio of Staphylococcus aureus ATCC 25923 infected neutropenic mouse thigh infection model at 160 mg/kg, ip administered every 72 hrs by static effect experiment; format: functional; conditions: route intraperitoneal
[4] = tested on: Staphylococcus aureus; assay: AUC/MBC ratio of Staphylococcus aureus 33591 infected neutropenic mouse thigh infection model at 74 mg/kg, ip administered every 72 hrs by static effect experiment; format: functional; conditions: route intraperitoneal
[5] = tested on: Staphylococcus aureus; assay: AUC/MBC ratio of Staphylococcus aureus Smith infected neutropenic mouse thigh infection model at 59 mg/kg, ip administered every 72 hrs by static effect experiment; format: functional; conditions: route intraperitoneal
[6] = tested on: Staphylococcus aureus; assay: AUC/MIC ratio of methicillin-resistant Staphylococcus aureus infected neutropenic mouse thigh infection model at 62 mg/kg, ip administered every 72 hrs by 1-log killing experiment; format: functional; conditions: route intraperitoneal
[7] = tested on: Streptococcus pneumoniae; assay: AUC/MIC ratio of Streptococcus pneumoniae 1293 infected neutropenic mouse thigh infection model at 0.65 mg/kg, ip administered every 24 hrs by 2-log killing experiment; format: functional; conditions: route intraperitoneal
[8] = tested on: Streptococcus pneumoniae; assay: AUC/MIC ratio of Streptococcus pneumoniae 1329 infected neutropenic mouse thigh infection model at 1.45 mg/kg, ip administered every 24 hrs by 2-log killing experiment; format: functional; conditions: route intraperitoneal
[9] = tested on: Staphylococcus aureus; assay: AUC/MIC ratio of Staphylococcus aureus 33591 infected neutropenic mouse thigh infection model at 33.5 mg/kg, ip administered every 24 hrs by 2-log killing experiment; format: functional; conditions: route intraperitoneal
[10] = tested on: Staphylococcus aureus; assay: AUC/MBC ratio of Staphylococcus aureus ATCC 25923 infected neutropenic mouse thigh infection model at 60 mg/kg, ip administered every 24 hrs by 2-log killing experiment; format: functional; conditions: route intraperitoneal
[11] = tested on: Staphylococcus aureus; assay: AUC/MBC ratio of methicillin-resistant Staphylococcus aureus infected neutropenic mouse thigh infection model at 53.5 mg/kg, ip administered every 24 hrs by 2-log killing experiment; format: functional; conditions: route intraperitoneal
[12] = tested on: Streptococcus pneumoniae; assay: AUC/MIC ratio of Streptococcus pneumoniae ATCC 10813 infected neutropenic mouse thigh infection model at 0.82 mg/kg, ip administered every 72 hrs by 2-log killing experiment; format: functional; conditions: route intraperitoneal
[13] = tested on: Streptococcus pneumoniae; assay: AUC/MIC ratio of Streptococcus pneumoniae ATCC 10813 infected neutropenic mouse thigh infection model at 0.71 mg/kg, ip administered every 72 hrs by static effect experiment; format: functional; conditions: route intraperitoneal
[14] = tested on: Staphylococcus aureus; assay: AUC/MBC ratio of Staphylococcus aureus 31005 infected neutropenic mouse thigh infection model at 127 mg/kg, ip administered every 72 hrs by 2-log killing experiment; format: functional; conditions: route intraperitoneal
[15] = tested on: Streptococcus pneumoniae; assay: Antibacterial activity against Streptococcus pneumoniae 1199 by microdilution method; format: functional
Procedure, shortened: (§1)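 MIC and MBC were determined by CLSI broth microdilution, in duplicate on at least two occasions. Staphylococci were grown in Mueller-Hinton broth and agar; pneumococci were plated on sheep blood agar.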

[16] = AUC in bacterial pathogen-infected neutropenic Swiss ICR mouse thigh infection model at 40 mg/kg, ip; format: ADME, organism-based; set-up: dose 40 mg/kg, route intraperitoneal; conditions: in vivo
Procedure, shortened: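 Thigh-infected neutropenic mice received single intraperitoneal doses (2.5, 5, 10, 20, 40, 80 mg/kg; 0.2 ml/dose). Blood was drawn by retroorbital aspiration from groups of three mice at 0.5, 1, 2, 4, 6, 24, 48, 72 and 96 h. Plasma levels were measured by microbiologic assay with Bacillus subtilis (detection limit 0.10 mg/liter). Noncompartmental analysis was used: half-life by linear least-squares regression, AUC by trapezoidal rule.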

[17] = tested on: Staphylococcus aureus; assay: Antibacterial activity against Staphylococcus aureus ATCC 25923 in presence of 95% mouse serum; format: functional
Procedure, shortened: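 MIC determined in broth, heat-treated (100°C, 30 min) 95% mouse serum, and 95% mouse serum ultrafiltrate, using arithmetic dilutions of 0.02 mg/liter per tube. Protein binding estimated as (MIC in 95% serum − MIC in ultrafiltrate)/MIC in 95% serum.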

[18] = tested on: Streptococcus pneumoniae; assay: Bactericidal activity against penicillin-susceptible Streptococcus pneumoniae ATCC 10813 infected neutropenic Swiss ICR mouse thigh infection model assessed as drug level causing 1-log reduction of bacterial count at 1.26 mg/kg, ip dosed every 36 hrs; format: functional; conditions: route intraperitoneal
[19] = tested on: Staphylococcus aureus; assay: Bactericidal activity against […] Staphylococcus aureus ATCC 29213 infected neutropenic Swiss ICR mouse thigh infection model assessed as drug level causing 2-log reduction of bacterial count at 15 mg/kg, ip dosed every 36 hrs; format: functional; conditions: route intraperitoneal
[20] = tested on: Streptococcus pneumoniae; assay: Bactericidal activity against penicillin-susceptible Streptococcus pneumoniae ATCC 10813 infected neutropenic Swiss ICR mouse thigh infection model assessed as drug level causing 2-log reduction of bacterial count at 0.71 mg/kg, ip dosed every 72 hrs; format: functional; conditions: route intraperitoneal
Procedure, shortened: (§2)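 Neutropenic mice (cyclophosphamide ip 150 mg/kg day −4, 100 mg/kg day −1, then every 48 h) received 0.1 ml log-phase inoculum per thigh under halothane. Intraperitoneal dalbavancin started 2 h later and was given for 6 days at q12h, q24h, q36h or q72h, two mice per regimen. Thigh CFU were counted at 144 h. Endpoint doses relative to start-of-therapy counts came from Hill-model nonlinear regression and are expressed per 24 h.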

[21] = tested on: Streptococcus pneumoniae; assay: Bactericidal activity in Streptococcus pneumoniae ATCC 10813 infected neutropenic mouse thigh infection model assessed as drug level causing 2-log reduction of bacterial count at 4.13 mg/kg/6days; format: functional
[22] = tested on: Staphylococcus aureus; assay: Antibacterial activity against Staphylococcus aureus ATCC 25923 by microdilution method; format: functional; procedure, shortened: as §1
[23] = Cmax in bacterial pathogen-infected neutropenic Swiss ICR mouse thigh infection model at 2.5 mg/kg, ip; format: ADME, organism-based; set-up: dose 2.5 mg/kg, route intraperitoneal; conditions: in vivo
Procedure, shortened: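 Single-dose serum PK in thigh-infected neutropenic mice; intraperitoneal dalbavancin (0.2 ml/dose) at 2.5–80 mg/kg. Blood from groups of three mice at 0.5–96 h by retroorbital aspiration; plasma level by Bacillus subtilis microbiologic assay (detection limit 0.10 mg/liter). Noncompartmental analysis; AUC by trapezoidal rule from mean concentrations, extrapolated to infinity.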

[24] = tested on: Streptococcus pneumoniae; assay: Bactericidal activity against penicillin-susceptible Streptococcus pneumoniae ATCC 10813 infected neutropenic Swiss ICR mouse thigh infection model assessed as drug level causing 2-log reduction of bacterial count at 2.3 mg/kg, ip dosed every 12 hrs; format: functional; conditions: route intraperitoneal; procedure, shortened: as §2

Compound: CN[C@H]1C(=O)N[C@@H]2Cc3ccc(cc3)Oc3cc4cc(c3O[C@@H]3O[C@H](C(=O)O)[C@@H](O)[C@H](O)[C@H]3NC(=O)CCCCCCCCC(C)C)Oc3ccc(cc3Cl)[C@@H](O)[C@@H]3NC(=O)[C@H](NC(=O)[C@@H]4NC(=O)[C@@H](NC2=O)c2cc(cc(O)c2Cl)Oc2cc1ccc2O)c1ccc(O)c(c1)-c1c(O[C@H]2O[C@H](CO)[C@@H](O)[C@H](O)[C@@H]2O)cc(O)cc1[C@@H](C(=O)NCCCN(C)C)NC3=O [DALBAVANCIN]
- Activity [1]: 128
- RatioAUC/MIC [2]: 16
- Ratio [3]: 66
- Ratio [4]: 59
- Ratio [5]: 46.1
- RatioAUC/MIC [6]: 202
- RatioAUC/MIC [7]: 25.9
- RatioAUC/MIC [8]: 26.7
- RatioAUC/MIC [9]: 157
- Ratio [10]: 69.3
- Ratio [11]: 125
- RatioAUC/MIC [12]: 1.6
- RatioAUC/MIC [13]: 1.4
- Ratio [14]: 217
- MBC [15]: 0.004 µg/mL (≈ 0.0022 µM)
- MIC [15]: 0.004 µg/mL (≈ 0.0022 µM)
- AUC [16]: 10600 µg·h/mL
- MIC [17]: 32 µg/mL
- Activity [18]: 1.53
- Activity [19]: 122
- Activity [20]: 0.82
- Activity [21]: 4.62
- MBC [22]: 0.5 µg/mL (≈ 0.275 µM)
- MIC [22]: 0.12 µg/mL (≈ 0.0661 µM)
- Cmax [23]: 7400 ng/mL
- Activity [24]: 3.5
